NadD inh – NadD (S. aureus) enzyme inhibition | purified NadD enzyme, colorimetric absorbance read-out | inhibition, % at 20 µM | 360,000 compounds, 0.78% hits; in the data active = inhibition above about 26%
rCAG RNA binder – r(CAG) repeat RNA binding | TO-PRO-1 dye displacement fluorescence | inhibition, % at 3 µM | 370,000 compounds, 1.3% hits;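 active = inhibition above the plate cutoff, the mean of all test compounds on that plate plus 3 SD, cut at about 35% in these data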;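 note: higher means more dye released from RNA so lower well fluorescence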
ARFGAP1 inhibitor – inhibitors of rat ARFGAP1; Q62848; Arfgap1-stimulated ARF1 GTP hydrolysis, GDP FP detection; inhibition, % at 16.5 µM; 360,000 compounds, 0.26% hits; AID 651572;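 active = inhibition above a per-plate limit, mean inhibition of low control wells plus 3 SD, cut at about 25% in these data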
Target sequence (Q62848 1-136 limits assumed): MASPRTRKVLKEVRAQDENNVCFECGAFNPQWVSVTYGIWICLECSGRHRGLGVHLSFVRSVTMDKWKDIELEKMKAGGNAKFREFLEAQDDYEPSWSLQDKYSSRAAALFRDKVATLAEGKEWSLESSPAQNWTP
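Replicates: Single well per compound | Assay system: Truncated rat Arfgap1 GAP domain | Control set: No-Arfgap1 wells (100%) versus DMSO full-reaction wells (0%) | Times: Enzyme reaction 120 min at 25 °C after 20 min preincubation | Reagent: Human ARF1(Δ1-17)-GTP substrate | Measured by: Tracer-displacement fluorescence polarization with EDTA stop, 620/688 nm | Measure: Percent inhibition of Arfgap1-stimulated GTP hydrolysis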
ASAP1 inh – ASAP1 ArfGAP inhibition. Q9ULH1. 360,000 compounds, 0.19% hits. inhibition, % at 16.5 µM. ASAP1-stimulated ARF1 GTP hydrolysis, GDP FP detection. AID 624377; in the data active = inhibition above about 25%
rCAG binder conf – r(CAG) RNA repeat binding, confirmation; shares compounds with rCAG RNA binder; TO-PRO-1 dye displacement fluorescence; inhibition, % at 3 µM; 4,300 compounds, 70% hits; AID 652065;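 active = inhibition above a per-plate cutoff, the mean inhibition of sample wells plus 3 SD, cut at about 35% in these data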;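 note: loss of TO-PRO-1 fluorescence as compound displaces dye from 1x1 AA loop RNA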
DNA CAG counter – DNA CAG dye complex inhibition counter-screen. AID 652068. shares compounds with rCAG RNA binder. d(CAG) DNA oligo TO-PRO-1 dye displacement, fluorescence. 4,300 compounds, 94% hits. inhibition, % at 3 µM;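 active = inhibition above its plate's cutoff, the mean test-well inhibition plus 3 SD, cut at about 4.8% in these data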;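 note: hits displace the dye from DNA and so lower well fluorescence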
Hits are given with their value. In the library only some 2.2% were active in any assay of this set; here they are far more common.

Screening COc1cc(/C=C2\SC(=S)N(Nc3ccccc3)C2=O)ccc1O returned NadD inh inactive, rCAG RNA binder inactive, ARFGAP1 inhibitor inactive and ASAP1 inh inactive.
For COc1cc(/C=C/C(=O)Nc2ccc(S(=O)(=O)Nc3onc(C)c3C)cc2)cc(OC)c1OC the results were NadD inh inactive, rCAG RNA binder 53, ARFGAP1 inhibitor inactive, ASAP1 inh inactive, rCAG binder conf 51 and DNA CAG counter 19.
CCc1ccc2c(c1)NC(=O)C2(C)Cc1ccccc1 (stereo not drawn) was read as NadD inh inactive, rCAG RNA binder inactive, ARFGAP1 inhibitor inactive and ASAP1 inh inactive.
`FC(F)(F)c1ccc2c(c1)C1C=CCC1C(c1ccncc1)N2` (stereo not drawn) gave NadD inh inactive, rCAG RNA binder 44, ARFGAP1 inhibitor inactive, ASAP1 inh inactive, rCAG binder conf inactive and DNA CAG counter inactive.
`CC1CCN(C(=O)c2[nH]cnc2C(=O)N(C)CCO)CC1` gave rCAG RNA binder inactive, ARFGAP1 inhibitor inactive and ASAP1 inh inactive.
For O=C(CCN1C(=O)/C(=C\c2ccco2)SC1=S)Nc1ccc(C(=O)O)c(O)c1 the results were NadD inh 40, rCAG RNA binder 86, ARFGAP1 inhibitor inactive, ASAP1 inh inactive, rCAG binder conf 79 and DNA CAG counter 37.
Screening NC(CCc1ccccc1)c1csc(NC(=O)Nc2cccc(Cl)c2)n1 (stereo not drawn) returned NadD inh inactive, rCAG RNA binder 47, ARFGAP1 inhibitor inactive, ASAP1 inh inactive, rCAG binder conf 40 and DNA CAG counter 9.8.
For O=C(O)COc1ccccc1C=NNc1ccc([N+](=O)[O-])cc1S(=O)(=O)Nc1ccc(Cl)cc1 the results were NadD inh inactive, rCAG RNA binder 88, ARFGAP1 inhibitor inactive, ASAP1 inh inactive, rCAG binder conf 91 and DNA CAG counter 69.
Screening COc1ccc2[nH]cc(C(C)c3ccccc3O)c2c1 (stereo not drawn) returned rCAG RNA binder inactive.
COc1ccc(/C=C2/S/C(=N/S(=O)(=O)Cc3ccccc3)NC2=O)cc1OC was read as NadD inh inactive, rCAG RNA binder 53, ARFGAP1 inhibitor inactive, ASAP1 inh inactive, rCAG binder conf 44 and DNA CAG counter 12.
Screening Nc1ccccc1C(=O)NN=Cc1cccc([N+](=O)[O-])c1 returned NadD inh inactive, rCAG RNA binder inactive, ARFGAP1 inhibitor inactive and ASAP1 inh inactive.
Oc1ccccc1C=Nc1cccc2ccccc12 was read as NadD inh inactive, rCAG RNA binder inactive, ARFGAP1 inhibitor inactive and ASAP1 inh inactive.
`CC1(C(=O)NS(=O)(=O)c2cccc(Cl)c2)CCN1C(=O)C1(c2ccc(Cl)cc2)CCC1` (stereo not drawn) gave NadD inh inactive, rCAG RNA binder 61.2, ARFGAP1 inhibitor inactive, ASAP1 inh inactive, rCAG binder conf 67.5 and DNA CAG counter 18.0.
COc1cccc(-c2nc(SCC(=O)Nc3nc(-c4ccccc4)c(C)s3)[nH]c(=O)c2C#N)c1 was read as NadD inh inactive, rCAG RNA binder 70, ARFGAP1 inhibitor inactive, ASAP1 inh inactive, rCAG binder conf 92 and DNA CAG counter 76.
`CCC(C)NC(=O)CN1C(=O)C2CCCCN2C(=O)c2ccccc21` (stereo not drawn) gave rCAG RNA binder inactive.
Screening COc1cccc(OCC(=O)NNC(=S)Nc2ccc(Cl)cc2Cl)c1 returned NadD inh inactive, rCAG RNA binder 56.8, ARFGAP1 inhibitor inactive, ASAP1 inh inactive, rCAG binder conf 47.0 and DNA CAG counter 14.8.
Screening C=CCN1[C@@H](CC(C)C)COc2cccc(N3CCSCC3)c2S1(=O)=O returned rCAG RNA binder inactive.
COc1ccc(OC)c(S(=O)(=O)N2CCCCC2C(=O)N2CCN(CCO)CC2)c1 (stereo not drawn) was read as rCAG RNA binder inactive.
`CC(C)(C)c1ccc(-c2nnc(SCC(=O)c3ccc([N+](=O)[O-])cc3)n2-c2ccc(Cl)cc2)cc1` gave rCAG RNA binder inactive.
Nc1[nH]c(C(=O)c2ccc(Br)cc2)c(-c2ccncc2)c1C(=O)c1ccccc1 was read as rCAG RNA binder inactive, ARFGAP1 inhibitor inactive and ASAP1 inh inactive.
`S=c1[nH]nc(-c2ccncc2)n1/N=C/C(Cl)=C\c1ccccc1` gave NadD inh inactive, rCAG RNA binder 39, ARFGAP1 inhibitor inactive, ASAP1 inh inactive, rCAG binder conf inactive and DNA CAG counter 9.5.
